In test [1] the test system is MCF7. Put plainly: Antiproliferative activity against human MCF7 cells after 48 hrs by MTT assay. The test is classed as functional, cell-based. As to conditions: MCF7, 48 h. The essentials: (§1)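 Cells grown to log phase in RPMI 1640 with 10% FBS, seeded at 2×10^4 cells/mL and allowed 24 h at 37 °C, 5% CO₂ before treatment. Compounds at pre-set concentrations, colchicine and CA-4 as references, exposed 48 h. MTT added (2.5 mg/mL in PBS) for 4 h, then SDS/isobutyl alcohol/HCl extraction overnight; OD at 570 nm. Triplicate wells per concentration; values averaged from at least three separate runs.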

Test [2] is described as follows: Antiproliferative activity against mouse B16F10 cells after 48 hrs by MTT assay. The class given is functional, cell-based. As to conditions: B16-F10, 48 h. The essentials: as §1
A further test deals with Tubulin (Bos taurus, UniProt Q6B856+Q862L2+Q862F3). Nature of the test: Inhibition of bovine brain tubulin polymerization incubated for 20 mins by spectrophotometry.
The next test relates to A549. Put plainly: Antiproliferative activity against human A549 cells after 48 hrs by MTT assay. As to conditions: A549, 48 h. The class given is functional, cell-based. In short, it runs like this: as §1
(Tetrazolium assays rely on reduction of a dye to a coloured formazan, in cell work by metabolically active cells.)

Test [3] has as its system MCF7. Nature of the test: Induction of cell cycle arrest in human MCF7 cells assessed as accumulation at G2/M phase after 24 hrs by flow cytometry (reference value: 25.67%). The test is classed as functional. In short, it runs like this: (§2)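 MCF-7 cells exposed 24 h to the compound at 1 and 2 μg/mL. Phase distribution (G0/G1, S, G2/M) was measured by flow cytometry and reported as percentage of cells in each phase.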
(In general: Flow cytometry measures light scatter and fluorescence of single cells or particles in a stream.)

For test [4], the system named is MCF7. Nature of the test: Induction of cell cycle arrest in human MCF7 cells assessed as accumulation at S phase after 24 hrs by flow cytometry (reference value: 14.58%). The test is classed as functional. In short, it runs like this:
as §2

In test [5] the test system is MCF7. Nature of the test: Induction of cell cycle arrest in human MCF7 cells assessed as accumulation at G0/G1 phase after 24 hrs by flow cytometry (reference value: 59.75%). The test is classed as functional. The essentials: as §2
The subject of test [6] is MCF7. Put plainly: Induction of cell cycle arrest in human MCF7 cells assessed as accumulation at G2/M phase at 2 ug/ml after 24 hrs by flow cytometry (reference value: 25.67%). The class given is functional. In short, it runs like this: as §2
Test [7] concerns MCF7. Nature of the test: Induction of cell cycle arrest in human MCF7 cells assessed as accumulation at G2/M phase at 1 ug/ml after 24 hrs by flow cytometry (reference value: 25.67%). The class given is functional. In short, it runs like this:
as §2

For test [8], the system named is MCF7. Nature of the test: Induction of cell cycle arrest in human MCF7 cells assessed as accumulation at S phase at 1 ug/ml after 24 hrs by flow cytometry (reference value: 14.58%). The class given is functional. In short, it runs like this: as §2
In test [9] the test system is MCF7. Nature of the test: Induction of cell cycle arrest in human MCF7 cells assessed as accumulation at G0/G1 phase at 2 ug/ml after 24 hrs by flow cytometry (reference value: 59.75%). The test is classed as functional. The essentials:
as §2

Test [10] has as its system MCF7. Nature of the test: Induction of cell cycle arrest in human MCF7 cells assessed as accumulation at S phase at 2 ug/ml after 24 hrs by flow cytometry (reference value: 14.58%). The test is classed as functional. The essentials: as §2
Test [11] concerns MCF7. Nature of the test: Induction of cell cycle arrest in human MCF7 cells assessed as accumulation at G0/G1 phase at 1 ug/ml after 24 hrs by flow cytometry (reference value: 59.75%). The test is classed as functional. In short, it runs like this: as §2
The test system of test [12] is MCF7. Nature of the test: Induction of cell cycle arrest in human MCF7 cells assessed as accumulation at G2/M phase after 24 hrs by flow cytometry. The test is classed as functional, cell-based. The essentials:
as §2

The IC50 is the concentration needed to halve the response being measured. By pIC50 is commonly meant −log10 of the IC50, conventionally taken in molar units. Lower therefore signals a high IC50.

The structures appear in SMILES notation.

As to `O=C(/C=C\c1ccc(C(F)(F)F)cc1)Nc1cc(-c2ccccc2)[nH]n1`, the 50% inhibitory concentration (IC50) in the test with MCF7 [1] amounted to 0.54 µM; in test [2], 0.64 µM; on Tubulin, 1.34 µM; in the test on A549 it was 0.88 µM. Besides, the pIC50 at Tubulin is 5.873.

Turning to `O=C(/C=C/c1ccccc1)Nc1cc(-c2ccccc2)[nH]n1`, the IC50 in the test with MCF7 [1] amounted to 1.36 µM; in [2], 1.56 µM; at Tubulin it was 2.84 µM; in the test with A549, 1.58 µM. At Tubulin, the pIC50 is 5.547.

For the compound `Cc1ccc(-c2cc(NC(=O)/C=C/c3ccccc3)n[nH]2)cc1`, the IC50 in the test on MCF7 [1] came to 1.63 µM; in [2], 1.68 µM; against Tubulin, 3.12 µM; with A549, 1.67 µM. Also, the negative logarithm of the IC50 (pIC50) against Tubulin came to 5.506.

Consider `Cc1ccc(-c2cc(NC(=O)/C=C/c3ccc(Cl)cc3)n[nH]2)cc1`, for which the 50% inhibitory concentration (IC50) in the test on MCF7 [1] was found to be 1.19 µM; in test [2], 1.52 µM; on Tubulin, 2.15 µM; in the test on A549 it was 1.49 µM. Also, at Tubulin, the negative logarithm of the IC50 (pIC50) stood at 5.668.

As to `Cc1ccc(/C=C/C(=O)Nc2cc(-c3ccc(C)cc3)[nH]n2)cc1`, the IC50 with MCF7 [1] came to 1.72 µM; in [2], 1.75 µM; against Tubulin, 3.36 µM; in the test with A549, 1.88 µM. This compound also returned a negative logarithm of the IC50 (pIC50) against Tubulin of 5.474.

As to `O=C(/C=C/c1ccc([N+](=O)[O-])cc1)Nc1cc(-c2ccccc2)[nH]n1`, the IC50 with MCF7 [1] came out at 0.63 µM; in [2] it was 0.72 µM; against Tubulin, 1.56 µM; in the test on A549 it was 0.97 µM. This compound also registered a pIC50 against Tubulin of 5.807.

Consider `COc1cc2c(c(OC)c1OC)-c1ccc(OC)c(=O)cc1[C@@H](NC(C)=O)CC2` [COLCHICINE], for which the IC50 in the test on MCF7 [1] was determined as 0.39 µM; in [2] it was 0.48 µM; in the test with A549, 0.58 µM. Further, the Activity came out at 80.62% in the test with MCF7 [3], 12.44% in the test with MCF7 [4] and 6.94% in the test on MCF7 [5].

As for `Cc1ccc(-c2cc(NC(=O)/C=C/c3ccc(F)cc3)n[nH]2)cc1`, the IC50 in the test with MCF7 [1] amounted to 0.95 µM; in test [2] it was 1.43 µM; on Tubulin, 1.92 µM; in the test with A549, 1.25 µM. At Tubulin, this compound displayed a pIC50 of 5.717.

Turning to `O=C(/C=C/c1ccc(Br)cc1)Nc1cc(-c2ccc(Br)cc2)[nH]n1`, the IC50 in the test with MCF7 [1] was found to be 0.92 µM; in test [2], 1.28 µM; against Tubulin, 2.14 µM; in the test on A549, 1.36 µM. For the same compound, the pIC50 at Tubulin was 5.67.

As to `COc1ccc(/C=C\C(=O)Nc2cc(-c3ccccc3)[nH]n2)cc1`, the IC50 was 0.72 µM with MCF7 [1], 0.95 µM in [2], 1.64 µM against Tubulin and 1.06 µM in the test with A549. Further, the pIC50 at Tubulin stood at 5.785.

As for `O=C(/C=C/c1ccccc1)Nc1cc(-c2ccc(Br)cc2)[nH]n1`, the IC50 is 1.12 µM with MCF7 [1], 1.27 µM in test [2], 2.55 µM at Tubulin and 1.44 µM in the test with A549. The negative-log IC50 (pIC50) on Tubulin amounted to 5.593.

With `O=C(/C=C/c1ccc(C(F)(F)F)cc1)Nc1cc(-c2ccc(Br)cc2)[nH]n1`, the concentration for half-maximal inhibition (IC50) with MCF7 [1] was 0.35 µM; in test [2], 0.57 µM; on Tubulin, 1.02 µM; in the test on A549 it was 0.62 µM. Besides, on Tubulin, the pIC50 came out at 5.991. Besides, the Activity with MCF7 [6] amounted to 76.95%; in the test on MCF7 [7], 45.55%; in the test with MCF7 [8] it was 18.46%; in the test on MCF7 [9], 6.77%; with MCF7 [10], 16.28%; with MCF7 [11], 35.99%. Besides, the Activity result in the test with MCF7 [12] was “Dose-dependent effect”.

In the case of `O=C(/C=C/c1ccc(Br)cc1)Nc1cc(-c2ccccc2)[nH]n1`, the IC50 in the test with MCF7 [1] is 1.24 µM; in [2], 1.38 µM; on Tubulin, 2.36 µM; with A549, 1.46 µM. For the same compound, the pIC50 against Tubulin is on record as 5.627.

Regarding `COc1ccc(/C=C/C(=O)Nc2cc(-c3ccc(C)cc3)[nH]n2)cc1`, the concentration for half-maximal inhibition (IC50) in the test with MCF7 [1] turned out to be 0.86 µM; in [2] it was 1.37 µM; on Tubulin it was 1.76 µM; with A549, 1.19 µM. For the same compound, the pIC50 against Tubulin is 5.754.

In the case of `Cc1ccc(/C=C/C(=O)Nc2cc(-c3ccc(Br)cc3)[nH]n2)cc1`, the IC50 in the test with MCF7 [1] is 1.17 µM; in test [2], 1.48 µM; on Tubulin it was 2.76 µM; in the test on A549, 1.62 µM. Also, the negative-log IC50 (pIC50) against Tubulin is recorded as 5.56.

As to `Cc1ccc(-c2cc(NC(=O)/C=C/c3ccc(C(F)(F)F)cc3)n[nH]2)cc1`, the concentration for half-maximal inhibition (IC50) with MCF7 [1] was determined as 0.72 µM; in [2], 1.21 µM; against Tubulin it was 1.53 µM; with A549, 1.02 µM. Also, the negative logarithm of the IC50 (pIC50) against Tubulin turned out to be 5.815.

In the case of `O=C(/C=C/c1ccc([N+](=O)[O-])cc1)Nc1cc(-c2ccc(Br)cc2)[nH]n1`, the IC50 with MCF7 [1] came to 0.56 µM; in test [2], 0.63 µM; at Tubulin it was 1.24 µM; in the test on A549, 0.74 µM. The compound further yielded a negative logarithm of the IC50 (pIC50) against Tubulin of 5.907.

As to `O=C(/C=C/c1ccc(Cl)cc1)Nc1cc(-c2ccccc2)[nH]n1`, the IC50 was 0.97 µM with MCF7 [1], 1.27 µM in [2], 2.06 µM against Tubulin and 1.39 µM with A549. At Tubulin, this compound yielded a pIC50 of 5.686.

With `O=C(/C=C\c1ccc(F)cc1)Nc1cc(-c2ccc(Br)cc2)[nH]n1`, the IC50 in the test on MCF7 [1] came out at 0.64 µM; in test [2], 0.85 µM; against Tubulin it was 1.78 µM; in the test with A549, 0.93 µM. For the same compound, the pIC50 against Tubulin turned out to be 5.75.

For `O=C(/C=C/c1ccc(Cl)cc1)Nc1cc(-c2ccc(Br)cc2)[nH]n1`, the IC50 in the test with MCF7 [1] is 0.77 µM; in [2] it was 1.08 µM; against Tubulin, 1.95 µM; in the test on A549 it was 1.21 µM. In addition, at Tubulin, the pIC50 came to 5.71.

As to `O=C(/C=C/c1ccc(F)cc1)Nc1cc(-c2ccccc2)[nH]n1`, the concentration for half-maximal inhibition (IC50) with MCF7 [1] came to 0.84 µM; in test [2], 1.25 µM; on Tubulin, 1.85 µM; in the test with A549, 1.22 µM. On Tubulin, this compound yielded a negative-log IC50 (pIC50) of 5.733.

As for `Cc1ccc(-c2cc(NC(=O)/C=C/c3ccc([N+](=O)[O-])cc3)n[nH]2)cc1`, the IC50 amounted to 0.84 µM in the test on MCF7 [1], 1.32 µM in test [2], 1.62 µM against Tubulin and 1.13 µM with A549. This compound gave a pIC50 on Tubulin of 5.79.

`Cc1ccc(/C=C/C(=O)Nc2cc(-c3ccccc3)[nH]n2)cc1`: the IC50 was found to be 1.78 µM in the test on MCF7 [1], 1.68 µM in test [2], 3.02 µM against Tubulin and 1.77 µM in the test with A549. At Tubulin, this compound gave a negative-log IC50 (pIC50) of 5.52.

For `COc1ccc(/C=C\c2cc(OC)c(OC)c(OC)c2)cc1O` [COMBRETASTATIN A4], the IC50 worked out at 0.21 µM in the test on MCF7 [1], 0.42 µM in test [2] and 0.46 µM in the test with A549.

As to `COc1ccc(/C=C/C(=O)Nc2cc(-c3ccc(Br)cc3)[nH]n2)cc1`, the 50% inhibitory concentration (IC50) in the test with MCF7 [1] turned out to be 0.59 µM; in test [2], 0.77 µM; on Tubulin, 1.35 µM; in the test on A549 it was 0.82 µM. The pIC50 against Tubulin turned out to be 5.87.

Take `Cc1ccc(-c2cc(NC(=O)/C=C/c3ccc(Br)cc3)n[nH]2)cc1`: the IC50 turned out to be 1.37 µM with MCF7 [1], 1.57 µM in test [2], 2.55 µM at Tubulin and 1.59 µM in the test on A549. This compound also displayed a negative logarithm of the IC50 (pIC50) at Tubulin of 5.593.

(Values after ChEMBL document CHEMBL3407470, “Synthesis, biological evaluation and 3D-QSAR studies of novel 5-phenyl-1H-pyrazol cinnamamide derivatives as novel antitubulin agents” (Eur J Med Chem, 2015).)
